Experimental data collected from several papers.
Target: Receptor-interacting serine/threonine-protein kinase 2 (RIPK2, Homo sapiens, UniProt O43353)

FC(F)(F)Oc1cccc(-c2cnc3ccc(-c4ccncc4)nn23)c1
activity vs control (enzyme activity, inhibitor, radiometric; 1 µM): 32%

O=C1NC(=O)c2cc(Nc3ccc(F)cc3)c(Nc3ccc(F)cc3)cc21
remaining signal (cell-free assay; 0.5 µM): 95%

CN1CCN(c2cnc3c(C4CCN(C(=O)c5ccc(OC(F)(F)F)cc5N)CC4)ncnc3c2)CC1
remaining binding (cell-free assay, competition with immobilised ligand; 1 µM): 100%

COc1cc(/C=C/C(=O)CC(=O)/C=C/c2ccc(O)c(OC)c2)ccc1O
activity vs control (enzyme activity, inhibitor; 1 µM): 16%

Cc1ccc(C(=O)NCc2ccsc2)cc1C#Cc1cn(C(C)C)c2ncnc(N)c12
activity vs control (enzyme activity, inhibitor; 1 µM): 14%

CC(=O)N1CCC(c2ccc(C(=O)NC(=N)N)cc2C(F)(F)F)CC1
remaining binding (cell-free assay, competition with immobilised ligand; 1 µM): 100%

CC(C)(C)c1nc2c(s1)c1nc(N)ncc1c1ccc(NS(=O)(=O)c3c(F)cccc3F)c(F)c12
remaining activity (enzyme activity, inhibitor, radiometric; 1 µM): 70%

C[C@H](c1ccc(F)cc1)N(Cc1cccc(C(=O)O)c1)C(=O)c1cnc2ccccc2c1
remaining binding (cell-free assay, competition with immobilised ligand; 1 µM): 82%

CCN(CC)CCNC(=O)c1c(C)[nH]c(/C=C2\C(=O)Nc3ccc(F)cc32)c1C
inhibition (enzyme activity, inhibitor; 0.3 µM): -10%

CCN(CC)c1ccc(C2=NNC(=O)CC2C)cc1[N+](=O)[O-] (centres unmarked)
remaining activity (enzyme activity, inhibitor; 10 µM): 91%

Cc1cc(NC(=O)c2cccc3cc(-c4cccc5[nH]nc(N)c45)ccc23)ccc1F
activity vs control (enzyme activity, inhibitor; 0.1 µM): 110%

Cc1sc(C(=O)NC2COC2)cc1-n1cc(NC(=O)Nc2c(F)cccc2Cl)cn1
remaining activity (enzyme activity, inhibitor; 10 µM): 89.3%

FC(F)c1nc2ccccc2n1-c1nc(N2CCOCC2)nc(N2CCOCC2)n1
remaining activity (enzyme activity, inhibitor; 10 µM): 89%

COc1cc2ncnc(Nc3ccc(Oc4ccccc4)cc3)c2cc1OC
remaining signal (cell-free assay; 0.5 µM): 55.5%

CC(=O)c1c(NS(C)(=O)=O)c2cc(-c3ccc(Cl)cc3)c(-c3ccc(Cl)cc3Cl)nc2n(C)c1=O
remaining binding (cell-free assay, competition with immobilised ligand; 1 µM): 96%

CNCc1ccc(-c2cc(-c3nc(-c4ccc(S(=O)(=O)C(C)C)cc4)cnc3N)on2)cc1
inhibition (enzyme activity, inhibitor; 0.4 µM): 6%

CN1CC(Oc2cnc(C#N)cc2-c2ccn3nc(NC(=O)C4CC4)cc3c2)C1
inhibition (enzyme activity, inhibitor; 1 µM): 81%

O=C1Nc2ccc(Cl)cc2C1=Cc1cc(Cl)c(O)c(Cl)c1
remaining signal (cell-free assay; 0.5 µM): 50.2%

CNCc1ccccc1-c1csc([C@@H](C)Nc2nc(C)nc3cc(OC)c(OC)cc23)c1
remaining binding (cell-free assay, competition with immobilised ligand; 1 µM): 100%

COc1cc(Nc2cnc(C#N)c(O[C@H](C)CN(C)C)n2)ncc1-c1cnn(C)c1
remaining activity (enzyme activity, inhibitor, radiometric; 10 µM): 71%

CCS(=O)(=O)c1cc2cc(C[C@@](O)(CC(C)(C)c3ccc(F)cc3C(N)=O)C(F)(F)F)[nH]c2cn1
remaining binding (cell-free assay, competition with immobilised ligand; 1 µM): 100%

Cn1cnc(Br)c1C1=CN(c2ncnc3[nH]cnc23)CCS1
inhibition (enzyme activity, inhibitor, radiometric; 50 nM): 16.6%

C[C@H](NC(=O)c1cnc2n1[C@](C)(Cc1ccc(C#N)cc1)C(=O)N2c1cc(Cl)c(F)c(Cl)c1)C(=O)NC1(c2ccccn2)CC1
remaining binding (cell-free assay, competition with immobilised ligand; 1 µM): 68%

Cc1ccc(Nc2nccc(N(C)c3ccc4c(C)n(C)nc4c3)n2)cc1S(N)(=O)=O
remaining activity (enzyme activity, inhibitor; 0.5 µM): 68.2%

CNC(=O)c1cc2c(Oc3ccc(NC(=O)C4(C(=O)Nc5ccc(F)cc5)CC4)cc3)ccnc2cc1OC
inhibition (enzyme activity, inhibitor, radiometric; 1 µM): 74%

Cc1cnc(NC2CCOCC2)nc1-n1cnc(C(=O)NC(CN)c2cc(F)cc(Cl)c2)c1 (centres unmarked)
remaining activity (enzyme activity, inhibitor, radiometric; 1 µM): 90%

CC(C)(O)[C@H]1CC[C@H](Nc2ccc3ncc(-c4cccc(C(F)(F)F)c4)n3n2)CC1
remaining activity (enzyme activity, inhibitor; 1 µM): 28.1%

CCc1ccccc1C(=O)Nc1n[nH]c2c(C)c(F)c(C3C(C#N)=C(C)N(C)C(C)=C3C#N)cc12
remaining binding (cell-free assay, competition with immobilised ligand; 1 µM): 100%

O=C(Nc1cnn(-c2csc(C(=O)NC3COC3)c2)c1)Nc1c(F)cccc1Cl
remaining activity (enzyme activity, inhibitor; 5 µM): 80.2%
